In ChEMBL document CHEMBL4334541, “Nicotinamide Phosphoribosyltransferase (NAMPT) Is a New Target of Antitumor Agent Chidamide” (ACS Med Chem Lett, 2020):
Calls of active or inactive are those of the source. The calls are words filed in the database; no cut-off is given here.

Experiments:
[1] = target: T1, Nicotinamide phosphoribosyltransferase (Homo sapiens, UniProt P43490); test: Inhibition of human NAMPT using NAM and PRPP as substrates incubated for 90 mins in presence of NMNAT by fluorometric method
Target sequence in this assay (P43490 whole entry): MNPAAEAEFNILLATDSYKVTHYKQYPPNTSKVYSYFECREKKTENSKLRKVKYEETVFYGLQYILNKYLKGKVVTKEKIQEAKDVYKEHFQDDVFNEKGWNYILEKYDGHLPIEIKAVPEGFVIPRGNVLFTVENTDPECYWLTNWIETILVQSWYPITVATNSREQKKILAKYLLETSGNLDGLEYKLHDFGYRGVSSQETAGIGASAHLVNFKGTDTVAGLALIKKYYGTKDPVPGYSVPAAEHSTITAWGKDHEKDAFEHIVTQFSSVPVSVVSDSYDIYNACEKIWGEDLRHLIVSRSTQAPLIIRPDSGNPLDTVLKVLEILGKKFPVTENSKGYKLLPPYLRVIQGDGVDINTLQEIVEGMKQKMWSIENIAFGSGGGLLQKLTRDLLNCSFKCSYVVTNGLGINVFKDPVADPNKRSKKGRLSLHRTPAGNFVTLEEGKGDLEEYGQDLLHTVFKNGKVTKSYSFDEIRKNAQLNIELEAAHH

[2] = target: T1, Nicotinamide phosphoribosyltransferase; test: Inhibition of NAMPT in human HEL cells assessed as decrease in cellular NAD+ level after 24 hrs in presence of NA by MTT assay; type: cell-based
Summary of the method: (§1)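 Rescue test in HCT116, K562, HL60 and HEL cells, with NA supplemented at 4 μM alongside compound treatment.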
Target sequence in this assay (P43490 whole entry, looked up): as the sequence (P43490 whole entry) above

[3] = target: T1, Nicotinamide phosphoribosyltransferase; test: Inhibition of NAMPT in human HEL cells assessed as decrease in cellular NAD+ level after 24 hrs in presence of NMN by MTT assay; type: cell-based
Summary of the method: (§2)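 Rescue test in HCT116, K562, HL60 and HEL cells, with NMN supplemented at 10 μM alongside compound treatment.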
Target sequence in this assay (P43490 whole entry, looked up): as the sequence (P43490 whole entry) above

[4] = target: T1, Nicotinamide phosphoribosyltransferase; test: Inhibition of NAMPT in human HCT116 cells assessed as decrease in cellular NAD+ level after 24 hrs in presence of NMN by MTT assay; type: cell-based; summary of the method: as §2
Target sequence in this assay (P43490 whole entry, looked up): as the sequence (P43490 whole entry) above

[5] = test system: HEL; test: Antiproliferative activity against human HEL cells NAMPT deficient assessed as reduction in cell viability after 72 hrs by CCK8 assay; type: functional, cell-based
Summary of the method: (§3)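 NAMPT-deficient cells were generated by siRNA knockdown of NAMPT before cytotoxicity testing.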

[6] = test system: HCT-116; test: Antiproliferative activity against human HCT116 cells NAMPT deficient assessed as reduction in cell viability after 72 hrs by CCK8 assay; type: functional, cell-based; settings: HCT-116, 72 h; summary of the method: as §3
[7] = target: T1, Nicotinamide phosphoribosyltransferase; test: Inhibition of NAMPT in human K562 cells assessed as decrease in cellular NAD+ level after 24 hrs in presence of NMN by MTT assay; type: cell-based; summary of the method: as §2
Target sequence in this assay (P43490 whole entry, looked up): as the sequence (P43490 whole entry) above

[8] = test system: HL-60; test: Antiproliferative activity against human HL60 cells NAMPT deficient assessed as reduction in cell viability after 72 hrs by CCK8 assay; type: functional, cell-based; settings: HL-60, 72 h; summary of the method: as §3
[9] = target: T1, Nicotinamide phosphoribosyltransferase; test: Inhibition of NAMPT in human HL60 cells assessed as decrease in cellular NAD+ level after 24 hrs in presence of NMN by MTT assay; type: cell-based; summary of the method: as §2
Target sequence in this assay (P43490 whole entry, looked up): as the sequence (P43490 whole entry) above

[10] = test system: HEL; test: Antiproliferative activity against human HEL cells assessed as reduction in cell viability after 72 hrs by CCK8 assay; type: functional, cell-based
[11] = target: T1, Nicotinamide phosphoribosyltransferase; test: Inhibition of NAMPT in human HCT116 cells assessed as decrease in cellular NAD+ level after 24 hrs in presence of NA by MTT assay; type: cell-based; summary of the method: as §1
Target sequence in this assay (P43490 whole entry, looked up): as the sequence (P43490 whole entry) above

[12] = test system: K562; test: Antiproliferative activity against human K562 cells assessed as reduction in cell viability after 72 hrs by CCK8 assay; type: functional, cell-based; settings: K562, 72 h
[13] = target: T1, Nicotinamide phosphoribosyltransferase; test: Inhibition of NAMPT in human HL60 cells assessed as decrease in cellular NAD+ level after 24 hrs in presence of NA by MTT assay; type: cell-based; summary of the method: as §1
[14] = target: T1, Nicotinamide phosphoribosyltransferase; test: Inhibition of NAMPT in human K562 cells assessed as decrease in cellular NAD+ level after 24 hrs in presence of NA by MTT assay; type: cell-based; summary of the method: as §1
[15] = test system: K562; test: Antiproliferative activity against human K562 cells NAMPT deficient assessed as reduction in cell viability after 72 hrs by CCK8 assay; type: functional, cell-based; settings: K562, 72 h; summary of the method: as §3
[16] = test system: HCT-116; test: Antiproliferative activity against human HCT116 cells assessed as reduction in cell viability after 72 hrs by CCK8 assay; type: functional, cell-based; settings: HCT-116, 72 h
[17] = target: T1, Nicotinamide phosphoribosyltransferase; test: Inhibition of NAMPT in human HCT116 cells assessed as decrease in cellular NAD+ level after 24 hrs by MTT assay; type: cell-based
Summary of the method: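 Relative cellular NAD+ level in HCT116 cells after 24 h exposure to a range of compound concentrations, compared qualitatively with an untreated control.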

[18] = test system: HL-60; test: Antiproliferative activity against human HL60 cells assessed as reduction in cell viability after 72 hrs by CCK8 assay; type: functional, cell-based; settings: HL-60, 72 h

- IC50 [1]: 2100 nM
- inhibition [2]: inactive
- inhibition [3]: inactive
- inhibition [4]: inactive
- IC50 [6]: > 20000 nM
- inhibition [7]: inactive
- IC50 [8]: 3200 nM
- inhibition [9]: inactive
- inhibition [11]: inactive
- IC50 [12]: 320 nM
- inhibition [13]: inactive
- inhibition [14]: inactive
- IC50 [15]: 2400 nM
- IC50 [16]: 340 nM
- inhibition [17]: Active
- IC50 [18]: 2.2 nM
Compound: Nc1cc(F)ccc1NC(=O)c1ccc(CNC(=O)/C=C/c2cccnc2)cc1 [TUCIDINOSTAT]
- IC50 [5]: 1800 nM
- IC50 [10]: 13 nM
